ChEMBL document CHEMBL4316595, “Synthesis and structure-activity relationship studies of parthenolide derivatives as potential anti-triple negative breast cancer agents” (Eur J Med Chem, 2019)
Counter-ions that a name gives are not always drawn. The source made the active and inactive calls. The rule behind the calls is not given here.

Tests used:
[1] = system: MDA-MB-231; test: Antiproliferative activity against human MDA-MB-231 cells measured after 72 hrs by MTT assay; assay type: functional, cell-based; conditions: MDA-MB-231, 72 h
In short: (§1)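 MTT antiproliferation assay on human breast cancer lines MDA-MB-231, SUM-159, MCF-7 and Bcap-37 and on mouse 4T1 breast cancer cells. IC50 values were taken from the MTT read-out. Adriamycin served as the positive control.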

[2] = system: MCF7; test: Antiproliferative activity against human MCF7 cells measured after 72 hrs by MTT assay; assay type: functional, cell-based; conditions: MCF7, 72 h; in short: as §1
[3] = system: Bcap37; test: Antiproliferative activity against human Bcap37 cells measured after 72 hrs by MTT assay; assay type: functional, cell-based; conditions: Bcap37, 72 h; in short: as §1
[4] = system: SUM-159-PT; test: Antiproliferative activity against human SUM159 cells measured after 72 hrs by MTT assay; assay type: functional, cell-based; in short: as §1
[5] = system: 4T1; test: Antiproliferative activity against mouse 4T1 cells measured after 72 hrs by MTT assay; assay type: functional, cell-based; conditions: 4T1, 72 h; in short: as §1
[6] = system: MDA-MB-231; test: Potency index, ratio of parthenolide IC50 to test compound IC50 for human MDA-MB-231 cells; assay type: functional
[7] = system: SUM-159-PT; test: Induction of apoptosis in human SUM159 cells assessed as viable cells at 0.5 uM measured after 48 hrs by Annexin-V APC/propidium iodide staining based flow cytometry (reference value: 95.9%); assay type: functional; conditions: read-out: Activity
In short: (§2)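 SUM-159 cells were exposed at 0, 0.2 and 0.5 µM, then stained with annexin V/PI and analysed by flow cytometry. Early apoptosis was annexin V+/PI−, late apoptosis annexin V+/PI+, and total apoptosis was the sum of the two.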

[8] = system: SUM-159-PT; test: Induction of apoptosis in human SUM159 cells assessed as necrotic cells at 0.5 uM measured after 48 hrs by Annexin-V APC/propidium iodide staining based flow cytometry (reference value: 0.152%); assay type: functional; in short: as §2
[9] = system: SUM-159-PT; test: Induction of apoptosis in human SUM159 cells assessed as late apoptotic cells at 0.5 uM measured after 48 hrs by Annexin-V APC/propidium iodide staining based flow cytometry (reference value: 1.45%); assay type: functional; in short: as §2
[10] = system: SUM-159-PT; test: Induction of apoptosis in human SUM159 cells assessed as early apoptotic cells at 0.5 uM measured after 48 hrs by Annexin-V APC/propidium iodide staining based flow cytometry (reference value: 2.5%); assay type: functional; in short: as §2
[11] = system: NIH3T3; test: Cytotoxicity against mouse 3T3 cells measured after 72 hrs by MTT assay; assay type: cell-based; conditions: NIH3T3, 72 h
In short: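 Cytotoxicity was measured by MTT on normal 3T3 mouse embryonic fibroblasts, with IC50 from the MTT read-out.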

[12] = molecular target: T1, Serine/threonine-protein kinase Chk1 (Homo sapiens) (UniProt O14757); test: Inhibition of Chk1 phosphorylation in human SUM159 cells at 0.1 to 0.2 uM measured after 48 hrs by Western blot analysis; assay type: cell-based
T1 sequence (whole entry): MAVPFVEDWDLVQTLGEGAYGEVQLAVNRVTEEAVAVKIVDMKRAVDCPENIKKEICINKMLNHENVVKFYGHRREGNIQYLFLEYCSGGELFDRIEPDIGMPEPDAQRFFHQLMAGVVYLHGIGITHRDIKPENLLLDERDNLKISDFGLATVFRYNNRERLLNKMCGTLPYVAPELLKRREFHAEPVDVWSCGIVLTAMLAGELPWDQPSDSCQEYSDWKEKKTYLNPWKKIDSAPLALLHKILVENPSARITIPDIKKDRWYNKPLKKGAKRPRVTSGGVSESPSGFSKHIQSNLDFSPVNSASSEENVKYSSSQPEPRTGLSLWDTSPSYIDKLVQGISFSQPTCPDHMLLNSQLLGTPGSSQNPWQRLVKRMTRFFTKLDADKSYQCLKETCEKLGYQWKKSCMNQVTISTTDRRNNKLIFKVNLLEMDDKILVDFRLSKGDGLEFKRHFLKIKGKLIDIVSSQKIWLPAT

[13] = molecular target: Cyclin-dependent kinase 1 (Homo sapiens) (UniProt P06493); test: Inhibition of CDC2 phosphorylation in human SUM159 cells at 0.1 to 0.2 uM measured after 48 hrs by Western blot analysis; assay type: cell-based
[14] = system: SUM-159-PT; test: Induction of apoptosis in human SUM159 cells assessed as increase in cleaved caspase-9 measured after 48 hrs by Western blot analysis; assay type: functional, cell-based
[15] = molecular target: Serine/threonine-protein kinase Chk2 (Homo sapiens) (UniProt O96017); test: Inhibition of Chk2 phosphorylation in human SUM159 cells at 0.1 to 0.2 uM measured after 48 hrs by Western blot analysis; assay type: cell-based
[16] = system: SUM-159-PT; test: Induction of apoptosis in human SUM159 cells assessed as increase in cytochrome-C release measured after 48 hrs by Western blot analysis; assay type: functional, cell-based
[17] = system: SUM-159-PT; test: Induction of apoptosis in human SUM159 cells assessed as increase in Bim expression measured after 48 hrs by Western blot analysis; assay type: functional, cell-based
[18] = system: SUM-159-PT; test: Cell cycle arrest in human SUM159 cells assessed as down regulation of CHK1 expression at 0.1 to 0.2 uM measured after 48 hrs by Western blot analysis; assay type: functional, cell-based
[19] = system: SUM-159-PT; test: Cell cycle arrest in human SUM159 cells assessed as up regulation of P27 expression at 0.1 to 0.2 uM measured after 48 hrs by Western blot analysis; assay type: functional, cell-based
[20] = system: Bcap37; test: Potency index, ratio of parthenolide IC50 to test compound IC50 for human Bcap37 cells; assay type: functional
[21] = system: 4T1; test: Potency index, ratio of parthenolide IC50 to test compound IC50 for mouse 4T1 cells; assay type: functional
[22] = system: SUM-159-PT; test: Induction of apoptosis in human SUM159 cells assessed as late apoptotic cells at 0.2 uM measured after 48 hrs by Annexin-V APC/propidium iodide staining based flow cytometry (reference value: 1.45%); assay type: functional; in short: as §2
[23] = system: SUM-159-PT; test: Cell cycle arrest in human SUM159 cells assessed as increase in G1-phase accumulation at […] measured after 48 hrs by propidium iodide staining based flow cytometry; assay type: functional
In short: (§3)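 SUM-159 cells were treated for 48 h. Cell cycle distribution (G1, S, G2/M) was measured by flow cytometry and compared with an untreated control group.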

[24] = Therapeutic index, ratio of IC50 for mouse 3T3 cells to IC50 for mouse 4T1 cells; assay type: toxicity; conditions: 3T3 cells and 4T1 cells, read-out: Ratio IC50
[25] = system: SUM-159-PT; test: Cell cycle arrest in human SUM159 cells assessed as down regulation of CHK2 expression at 0.1 to 0.2 uM measured after 48 hrs by Western blot analysis; assay type: functional, cell-based
[26] = system: MCF7; test: Potency index, ratio of parthenolide IC50 to test compound IC50 for human MCF7 cells; assay type: functional
[27] = system: SUM-159-PT; test: Cell cycle arrest in human SUM159 cells assessed as decrease in G2/M-phase accumulation at […] measured after 48 hrs by propidium iodide staining based flow cytometry; assay type: functional; in short: as §3
[28] = system: SUM-159-PT; test: Potency index, ratio of parthenolide IC50 to test compound IC50 for human SUM159 cells; assay type: functional
[29] = system: SUM-159-PT; test: Cell cycle arrest in human SUM159 cells assessed as decrease in S-phase accumulation measured after 48 hrs by propidium iodide staining based flow cytometry
[30] = system: SUM-159-PT; test: Induction of apoptosis in human SUM159 cells assessed as necrotic cells at 0.2 uM measured after 48 hrs by Annexin-V APC/propidium iodide staining based flow cytometry (reference value: 0.152%); assay type: functional; in short: as §2
[31] = system: SUM-159-PT; test: Induction of apoptosis in human SUM159 cells assessed as viable cells at 0.2 uM measured after 48 hrs by Annexin-V APC/propidium iodide staining based flow cytometry (reference value: 95.9%); assay type: functional; conditions: read-out: Activity; in short: as §2
[32] = system: SUM-159-PT; test: Induction of apoptosis in human SUM159 cells assessed as early apoptotic cells at 0.2 uM measured after 48 hrs by Annexin-V APC/propidium iodide staining based flow cytometry (reference value: 2.5%); assay type: functional; in short: as §2
[33] = system: SUM-159-PT; test: Induction of apoptosis in human SUM159 cells assessed as increase in Bax expression measured after 48 hrs by Western blot analysis; assay type: functional, cell-based
[34] = system: MDA-MB-231; test: Antiproliferative activity against human MDA-MB-231 cells co-treated with melampomagnolide B at 1:1 molar ratio measured after 72 hrs by MTT assay; conditions: MDA-MB-231, 72 h

Chain of Cyclin-dependent kinase 1 (Homo sapiens) (P06493 whole entry, looked up): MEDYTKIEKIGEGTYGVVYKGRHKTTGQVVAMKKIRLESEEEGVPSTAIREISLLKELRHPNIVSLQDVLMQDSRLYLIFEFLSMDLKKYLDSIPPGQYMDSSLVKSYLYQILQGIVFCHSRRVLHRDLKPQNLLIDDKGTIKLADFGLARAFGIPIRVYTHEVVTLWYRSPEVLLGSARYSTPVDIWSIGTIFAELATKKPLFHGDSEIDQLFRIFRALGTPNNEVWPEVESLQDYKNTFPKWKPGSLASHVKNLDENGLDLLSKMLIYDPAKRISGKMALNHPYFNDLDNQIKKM
Chain of Serine/threonine-protein kinase Chk2 (Homo sapiens) (O96017 whole entry): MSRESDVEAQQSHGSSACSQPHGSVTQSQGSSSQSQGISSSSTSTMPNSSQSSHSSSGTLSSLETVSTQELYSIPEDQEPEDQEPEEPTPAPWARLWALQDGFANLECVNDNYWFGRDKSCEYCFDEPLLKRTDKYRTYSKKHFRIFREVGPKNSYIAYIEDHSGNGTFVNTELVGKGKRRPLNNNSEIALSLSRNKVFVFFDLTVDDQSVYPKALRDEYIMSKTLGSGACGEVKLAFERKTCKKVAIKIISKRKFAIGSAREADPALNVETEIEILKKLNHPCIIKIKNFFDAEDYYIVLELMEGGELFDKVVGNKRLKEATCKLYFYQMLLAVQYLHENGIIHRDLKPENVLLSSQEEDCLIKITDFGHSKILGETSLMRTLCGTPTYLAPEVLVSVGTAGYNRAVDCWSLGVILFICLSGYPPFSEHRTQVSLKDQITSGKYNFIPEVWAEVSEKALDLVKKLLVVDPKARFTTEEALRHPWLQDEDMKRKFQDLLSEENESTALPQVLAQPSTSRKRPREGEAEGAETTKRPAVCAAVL

C=C1C(=O)O[C@H]2[C@H]1CC/C(COC(=O)/C=C/c1ccccc1OCC)=C\CC[C@@]1(C)O[C@@H]21
IC50 [1]: 340 nM
IC50 [2]: 290 nM
IC50 [3]: 420 nM
IC50 [4]: 210 nM
IC50 [5]: 180 nM
Ratio IC50 [6]: 10

C=C1C(=O)O[C@H]2[C@H]1CC/C(COC(=O)/C=C/c1ccccc1)=C\CC[C@@]1(C)O[C@@H]21
IC50 [1]: 1350 nM
Ratio IC50 [6]: 2

C=C1C(=O)O[C@@H]2C3O[C@]3(C)CC/C=C(\C)CC[C@@H]12 (some centres not stated)
IC50 [1]: 3480 nM
viability at 0.5 µM [7]: 96.4%
IC50 [2]: 2680 nM
IC50 [3]: 4630 nM
Activity [8]: 0.049%
Activity [9]: 1.1%
IC50 [4]: 3060 nM
IC50 [5]: 4090 nM
Activity [10]: 2.49%

C=C1C(=O)O[C@H]2[C@H]1CC/C(COC(=O)/C=C/c1cc(OC)ccc1OC)=C\CC[C@@]1(C)O[C@@H]21
IC50 [1]: 260 nM
IC50 [2]: 260 nM
IC50 [3]: 550 nM
IC50 [4]: 260 nM
IC50 [5]: 340 nM
Ratio IC50 [6]: 14

C=C1C(=O)O[C@H]2[C@H]1CC/C(COC(=O)/C=C/c1c(OC)cccc1OC)=C\CC[C@@]1(C)O[C@@H]21
IC50 [11]: 8130 nM
inhibition [12]: Active
inhibition [13]: Active
Activity [14]: Active
inhibition [15]: Active
IC50 [1]: 250 nM
Activity [16]: Active
Activity [17]: Active
Activity [18]: Active
viability at 0.5 µM [7]: 61.3%
Activity [19]: Active
IC50 [2]: 230 nM
IC50 [3]: 270 nM
Ratio IC50 [20]: 11.6 - 18.6
Ratio IC50 [21]: 11.6 - 18.6
Activity [22]: 0.79%
Activity [23]: Active
Activity [8]: 2.04%
selectivity ratio [24]: 36.9
Activity [25]: Active
Ratio IC50 [26]: 11.6 - 18.6
Activity [9]: 6.07%
IC50 [4]: 200 nM
IC50 [5]: 220 nM
Activity [27]: Active
Ratio IC50 [28]: 11.6 - 18.6
Activity [29]: Active
Ratio IC50 [6]: 14
Activity [10]: 30.5%
Activity [30]: 0.029%
viability at 0.2 µM [31]: 96.3%
Activity [32]: 2.93%
Activity [33]: Active

COc1cccc(OC)c1/C=C/C(=O)O
IC50 [1]: > 50000 nM
IC50 [34]: 3920 nM

COc1cccc2c1C(=O)c1c(O)c3c(c(O)c1C2=O)C[C@@](O)(C(=O)CO)C[C@@H]3O[C@H]1C[C@H](N)[C@H](O)[C@H](C)O1 [DOXORUBICIN HYDROCHLORIDE]
IC50 [11]: 360 nM
IC50 [1]: 800 nM
selectivity ratio [24]: 0.45
IC50 [5]: 800 nM

C=C1C(=O)O[C@H]2[C@H]1CC/C(COC(=O)/C=C/c1cc(OC)c(OC)c(OC)c1)=C\CC[C@@]1(C)O[C@@H]21
IC50 [1]: 950 nM
IC50 [2]: 1390 nM
IC50 [3]: 1960 nM
IC50 [4]: 860 nM
IC50 [5]: 630 nM

C=C1C(=O)O[C@H]2[C@H]1CC/C(COC(=O)/C=C/c1cccc(C(F)(F)F)c1)=C\CC[C@@]1(C)O[C@@H]21
IC50 [1]: 830 nM
IC50 [2]: 2150 nM
IC50 [3]: 1860 nM
IC50 [4]: 640 nM
IC50 [5]: 1480 nM
